# Measurements as given in publication PMC5817033 (Nuclear medicine and biology, 2017).
# Several values for one entry are separate records, joined by “and”; a condition that tells them apart may be missing. Identical values can stand only once. Like-named read-outs stand apart in the source and are kept apart here.
# Key:
# [1] = Ex-vivo biodistribution of ^18F-1 co-injected with ^131I-OIH in normal rats; parameters: species or system Sprague-Dawley rats; details: mean ± SD
# [2] = normal rats, mean ± SD, cited from earlier work
# [3] = cited from earlier work
# [4] = cited from earlier work; remark: listed apart in the source
# [5] = rat plasma, ultrafiltration, mean of duplicate
# [6] = rat blood, mean of duplicate
# [7] = rat urine collected for 10 min after i.v. injection
# [8] = pH 7, room temperature, over 23 hours after labeling
# [9] = rats, 1 h post injection; cited from earlier work
# [10] = Thermal stability of labeling precursor by HPLC; format: physicochemical; details: 110 °C for 1 hour
# Procedure, shortened: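 Tosylate labeling precursor heated at 110 °C for 1 hour. Stability is judged by comparing its HPLC chromatograms before and after heating.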
Molecule,Blood activity ([1]; 10 min after i.v. injection),Bowel activity (intestines and stomach) ([1]; 10 min after i.v. injection),Heart activity ([1]; 10 min after i.v. injection),Kidney activity ([1]; 10 min after i.v. injection),Liver activity ([1]; 10 min after i.v. injection),Lung activity ([1]; 10 min after i.v. injection),Spleen activity ([1]; 10 min after i.v. injection),Urine activity ([1]; 10 min after i.v. injection),Blood activity ([1]; 60 min after i.v. injection),Bowel activity (intestines and stomach) ([1]; 60 min after i.v. injection),Heart activity ([1]; 60 min after i.v. injection),Kidney activity ([1]; 60 min after i.v. injection),Liver activity ([1]; 60 min after i.v. injection),Lung activity ([1]; 60 min after i.v. injection),Spleen activity ([1]; 60 min after i.v. injection),Urine activity ([1]; 60 min after i.v. injection),Blood activity ([2]; 10 min after injection),Bowel activity (intestines and stomach) ([2]; 10 min after injection),Heart activity ([2]; 10 min after injection),Kidney activity ([2]; 10 min after injection),other results
"O=C(O)CNC(=O)c1ccccc1[131I] [OIH, ^131I-orthoidodohippurate]",4.5 ± 0.4 %ID,1.3 ± 0.6 %ID,0.1 ± 0.0 %ID,5.2 ± 1.6 %ID,2.8 ± 0.6 %ID,0.3 ± 0.1 %ID,0.1 ± 0.0 %ID,54.4 ± 6.9 %ID,0.8 ± 0.1 %ID,1.1 ± 0.2 %ID,0.0 ± 0.0 %ID,1.0 ± 0.8 %ID,0.6 ± 0.1 %ID,0.1 ± 0.1 %ID,0.0 ± 0.0 %ID,84.8 ± 3.8 %ID,5.8 ± 1.0 %ID,1.8 ± 0.2 %ID,0.2 ± 0.0 %ID,4.8 ± 0.8 %ID,Liver activity ([2]; 10 min after injection): 3.0 ± 0.9 %ID; Lung activity ([2]; 10 min after injection): 0.4 ± 0.1 %ID; Spleen activity ([2]; 10 min after injection): 0.1± 0.0 %ID; Urine activity ([2]; 10 min after injection): 54.2 ± 9.2 %ID; Blood activity ([2]; 60 min after injection): 0.5 ± 0.4 %ID; Bowel activity (intestines and stomach) ([2]; 60 min after injection): 1.2 ± 0.5 %ID; Heart activity ([2]; 60 min after injection): 0.1 ± 0.0 %ID; Kidney activity ([2]; 60 min after injection): 0.5 ± 0.2 %ID; Liver activity ([2]; 60 min after injection): 0.5 ± 0.1 %ID; Lung activity ([2]; 60 min after injection): 0.1 ± 0.1 %ID; Spleen activity ([2]; 60 min after injection): 0.1 ± 0.1 %ID; Urine activity ([2]; 60 min after injection): 80.2 ± 5.3 %ID; Plasma protein binding [3]: 44%; Red cell uptake [4]: 35%
"O=C([O-])CN(CC[18F])CC(=O)[O-].[C-]#[O+].[C-]#[O+].[C-]#[O+].[Re+] [^18F-1, rhenium-tricarbonyl-N-(2-[^18F]fluoroethyl)iminodiacetic acid]",5.2 ± 0.7 %ID,2.1 ± 1.7 %ID,0.1 ± 0.0 %ID,9.4 ± 2.0 %ID,5.6 ± 0.3 %ID,0.4 ± 0.1 %ID,0.1 ± 0.0 %ID,49.3 ± 3.7 %ID,0.3 ± 0.1 %ID,3.9 ± 2.0 %ID,0.0 ± 0.0 %ID,1.0 ± 0.7 %ID,0.4 ± 0.1 %ID,0.1 ± 0.1 %ID,0.0 ± 0.0 %ID,80.5 ± 4.4 %ID,–,–,–,–,%Urine: urine activity as a percentage of ^131I-OIH (^18F/^131I-OIH ratio) ([1]; 10 min): 92% and 92 ± 14%; Bone uptake ([1]; 10 min after i.v. injection): 0.08 ± 0.01 %ID/g; %Urine: urine activity as a percentage of ^131I-OIH (^18F/^131I-OIH ratio) ([1]; 60 min): 95% and 95 ± 5%; Plasma protein binding (PPB) [5]: 87%; Erythrocyte uptake (RCB) [6]: 21%; In vivo stability: HPLC analysis of urine for metabolites [7]: only the intact parent compound; In vitro stability of formulated solution (HPLC) [8]: No measurable decomposition
"O=C(O)CNC(=O)c1ccc([18F])cc1 [^18F-PFH, p-^18F-fluorohippuran]",–,–,–,–,–,–,–,–,–,–,–,–,–,–,–,–,–,–,–,–,Activity in blood [9]: ~ 0.3 %ID; Activity in urine [9]: ~ 81 % ID
^99mTc(CO)3(2-fluoroethyl)iminodiacetic acid [^99mTc-1],–,–,–,–,–,–,–,–,–,–,–,–,–,–,–,–,5.1 ± 0.9 %ID,2.9 ± 0.5 %ID,0.1 ± 0.0 %ID,6.6 ± 2.1 %ID,%Urine: urine activity as a percentage of ^131I-OIH (^99mTc/^131I-OIH ratio) ([2]; 10 min): 100 ± 4%; Liver activity ([2]; 10 min after injection): 5.9 ± 0.8 %ID; Lung activity ([2]; 10 min after injection): 0.4 ± 0.2 %ID; Spleen activity ([2]; 10 min after injection): 0.1 ± 0.0 %ID; Urine activity ([2]; 10 min after injection): 54.1 ± 7.2 %ID; %Urine: urine activity as a percentage of ^131I-OIH (^99mTc/^131I-OIH ratio) ([2]; 60 min): 99 ± 2%; Blood activity ([2]; 60 min after injection): 0.3 %ID and 0.3 ± 0.1 %ID; Bowel activity (intestines and stomach) ([2]; 60 min after injection): 2.9 ± 1.4 %ID; Heart activity ([2]; 60 min after injection): 0.0 ± 0.0 %ID; Kidney activity ([2]; 60 min after injection): 0.7 ± 0.2 %ID; Liver activity ([2]; 60 min after injection): 0.8 ± 0.1 %ID; Lung activity ([2]; 60 min after injection): 0.1 ± 0.1 %ID; Spleen activity ([2]; 60 min after injection): 0.1 ± 0.2 %ID; Urine activity ([2]; 60 min after injection): 79.2 ± 6.4 %ID; Erythrocyte uptake ([4]; rats): 20%
rhenium-tricarbonyl-N-(2-(4-methylbenzenesulphonate)ethyl))iminodiacetic acid [Re-OTs],–,–,–,–,–,–,–,–,–,–,–,–,–,–,–,–,–,–,–,–,Stability on heating (HPLC) [10]: stable
